From ChEMBL document CHEMBL3758131, “Towards new 5-HT7 antagonists among arylsulfonamide derivatives of (aryloxy)ethyl-alkyl amines: Multiobjective based design, synthesis, and antidepressant and anxiolytic properties” (Eur J Med Chem, 2016)

Tests used:
Mus musculus [1] = experiment: Antidepressant activity in C57BL/6J mouse assessed as number of events at 0.625 mg/kg, ip measured over 6 mins by tail suspension test (reference value: 1325.1 +/- 77.8 to 1773.4 +/- 109.9); format: functional
Mus musculus [2] = experiment: Antidepressant activity in C57BL/6J mouse assessed as number of events at […] mg/kg, ip measured over 6 mins by tail suspension test (reference value: 1325.1 +/- 77.8 to 1773.4 +/- 109.9); format: functional
Mus musculus [3] = experiment: Antidepressant activity in C57BL/6J mouse assessed as number of events at […], ip measured over 6 mins by tail suspension test (reference value: 1325.1 +/- 77.8 to 1773.4 +/- 109.9); format: functional
Mus musculus [4] = experiment: Antidepressant activity in C57BL/6J mouse assessed as immobility time at 0.625 mg/kg, ip measured over 6 mins by tail suspension test (reference value: 160.7 +/- 12 to 170.6 +/- 9 sec); format: functional
Mus musculus [5] = experiment: Antidepressant activity in C57BL/6J mouse assessed as immobility time at […] mg/kg, ip measured over 6 mins by tail suspension test (reference value: 160.7 +/- 12 to 170.6 +/- 9 sec); format: functional
Mus musculus [6] = experiment: Antidepressant activity in C57BL/6J mouse assessed as immobility time at […], ip measured over 6 mins by tail suspension test (reference value: 160.7 +/- 12 to 170.6 +/- 9 sec); format: functional
Mus musculus [7] = experiment: Antidepressant activity in C57BL/6J mouse assessed as immobility time at 5 mg/kg, ip measured over 6 mins by tail suspension test (reference value: 160.7 +/- 12 to 170.6 +/- 9 sec); format: functional
Mus musculus [8] = experiment: Antidepressant activity in ip dosed albino Swiss mouse assessed as decrease in immobility time at MED by forced swim test; format: functional
Mus musculus [9] = experiment: Toxicity in ip dosed albino Swiss mouse assessed as effect on spontaneous locomotory activity at MED measured over 2 to 6 mins; format: organism-based; conditions: in vivo
Method in brief: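 Male Albino Swiss mice (22–28 g) received drug i.p. 60 min before testing, in 1% aqueous Tween 80 or distilled water. Each mouse was habituated alone in a plastic cage for 30 min, then ambulation was counted from 2 to 6 min. Groups of 6–10 animals, each used once.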

Homo sapiens = species on record: Homo sapiens; experiment: Selectivity index ratio of Ki for human 5-HT1A receptor to Ki for human 5-HT7B
D(2) dopamine receptor = D(2) dopamine receptor (Homo sapiens, UniProt P14416); experiment: Displacement of [3H]-Raclopride from human D2L receptor expressed in HEK293 cells after 1 hr; format: cell-based
Chain of D(2) dopamine receptor (P14416 whole entry): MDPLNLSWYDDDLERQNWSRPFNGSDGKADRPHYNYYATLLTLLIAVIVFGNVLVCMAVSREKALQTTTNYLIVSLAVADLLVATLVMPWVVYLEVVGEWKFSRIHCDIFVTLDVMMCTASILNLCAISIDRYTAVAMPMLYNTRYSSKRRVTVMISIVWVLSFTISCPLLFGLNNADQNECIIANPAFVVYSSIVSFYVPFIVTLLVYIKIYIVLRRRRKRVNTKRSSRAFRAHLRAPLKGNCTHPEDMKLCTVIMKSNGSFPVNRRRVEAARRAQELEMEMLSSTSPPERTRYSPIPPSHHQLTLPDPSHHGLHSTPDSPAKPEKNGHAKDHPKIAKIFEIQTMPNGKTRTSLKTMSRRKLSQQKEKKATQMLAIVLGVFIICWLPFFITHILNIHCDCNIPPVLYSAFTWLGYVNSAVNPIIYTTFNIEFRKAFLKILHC
Method in brief: (§1)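 Membranes from stably transfected HEK293 cells were homogenized in assay buffer and spun twice at 35,000 g with a 15-min 37 °C step between. Binding ran 1 h at 37 °C and was stopped by rapid filtration, then filter radioactivity was counted. 5-HT6 buffer: 50 mM Tris-HCl, 0.5 mM EDTA, 4 mM MgCl2, with methiothepine for nonspecific binding. D2L buffer: Tris-HCl, EDTA, MgCl2, 120 mM NaCl, KCl, CaCl2, ascorbate, with (+)butaclamol for nonspecific binding. Triplicate, 7–8 concentrations (10^-11–10^-4 M).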

[10] = target: 5-hydroxytryptamine receptor 6 (Homo sapiens, UniProt P50406); experiment: Displacement of [3H]-LSD from human 5-HT6 receptor expressed in HEK293 cells after 1 hr; format: cell-based; method in brief: as §1
Chain of 5-hydroxytryptamine receptor 6 (P50406 whole entry): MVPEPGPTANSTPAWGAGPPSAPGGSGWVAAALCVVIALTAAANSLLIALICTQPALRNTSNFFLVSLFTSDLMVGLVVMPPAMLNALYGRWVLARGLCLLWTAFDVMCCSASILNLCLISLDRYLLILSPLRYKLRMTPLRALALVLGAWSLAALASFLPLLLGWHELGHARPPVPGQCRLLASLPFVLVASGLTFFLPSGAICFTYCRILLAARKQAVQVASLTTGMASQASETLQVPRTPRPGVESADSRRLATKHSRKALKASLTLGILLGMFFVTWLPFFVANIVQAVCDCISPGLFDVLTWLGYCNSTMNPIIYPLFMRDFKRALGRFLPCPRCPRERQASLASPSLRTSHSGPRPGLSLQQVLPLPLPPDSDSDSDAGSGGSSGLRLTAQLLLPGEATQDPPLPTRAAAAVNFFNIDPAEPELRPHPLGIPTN

[11] = target: 5-hydroxytryptamine receptor 2A (Homo sapiens, UniProt P28223); experiment: Displacement of [3H]-Ketanserin from human 5-HT2A receptor expressed in HEK293 cells after 1 hr; format: cell-based
Chain of 5-hydroxytryptamine receptor 2A (P28223 whole entry): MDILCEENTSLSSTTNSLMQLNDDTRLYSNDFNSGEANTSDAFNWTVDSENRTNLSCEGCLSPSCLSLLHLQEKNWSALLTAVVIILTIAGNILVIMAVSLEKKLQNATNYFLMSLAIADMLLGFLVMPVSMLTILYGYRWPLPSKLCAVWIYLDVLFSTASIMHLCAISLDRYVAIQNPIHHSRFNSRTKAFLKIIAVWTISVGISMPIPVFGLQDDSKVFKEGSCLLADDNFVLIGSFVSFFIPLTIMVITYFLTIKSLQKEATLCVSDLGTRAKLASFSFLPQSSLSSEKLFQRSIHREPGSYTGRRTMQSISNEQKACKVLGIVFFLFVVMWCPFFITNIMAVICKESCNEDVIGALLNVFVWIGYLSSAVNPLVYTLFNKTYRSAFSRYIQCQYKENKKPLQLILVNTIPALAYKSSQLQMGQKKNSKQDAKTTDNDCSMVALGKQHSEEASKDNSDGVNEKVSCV

[12] = target: T1, 5-hydroxytryptamine receptor 7 (Homo sapiens, UniProt P34969); experiment: Antagonist activity at human 5-HT7B receptor expressed in CHO cells assessed as inhibition of 5-CT induced cAMP production at 10^-7 M after 30 mins by TR-FRET assay; format: functional, cell-based
T1 sequence (P34969 whole entry): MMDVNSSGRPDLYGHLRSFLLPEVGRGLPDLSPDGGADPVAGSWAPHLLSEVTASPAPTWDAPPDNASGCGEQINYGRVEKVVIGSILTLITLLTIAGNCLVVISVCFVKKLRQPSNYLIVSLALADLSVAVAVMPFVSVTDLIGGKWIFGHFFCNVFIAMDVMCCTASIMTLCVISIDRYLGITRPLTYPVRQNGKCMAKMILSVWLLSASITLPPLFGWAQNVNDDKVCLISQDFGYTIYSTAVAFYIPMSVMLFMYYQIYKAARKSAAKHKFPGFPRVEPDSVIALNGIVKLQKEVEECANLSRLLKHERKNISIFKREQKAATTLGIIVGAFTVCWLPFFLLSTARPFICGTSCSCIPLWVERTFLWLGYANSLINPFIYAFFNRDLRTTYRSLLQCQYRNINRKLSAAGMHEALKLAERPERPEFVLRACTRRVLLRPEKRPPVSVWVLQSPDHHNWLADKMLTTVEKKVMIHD

[13] = target: T1, 5-hydroxytryptamine receptor 7; experiment: Antagonist activity at human 5-HT7B receptor expressed in HEK293 cells assessed as inhibition of 5-CT-induced cAMP production after 30 mins by TR-FRET assay; format: functional, cell-based
Method in brief: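 HEK293 cells stably expressing human 5-HT7b, grown in DMEM with 10% dialyzed FBS and G418, then resuspended in HBSS with 5 mM HEPES, 0.5 mM IBMX and 0.1% BSA. 450 cells per well were incubated 30 min at room temperature with compound and 6.2 nM 5-CT. After lysis, cAMP was read by LANCE TR-FRET after 1 h. Triplicate, 8 concentrations (10^-11–10^-4 M). Kb = IC50/(1+A/EC50).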

Mus musculus [14] = experiment: Antidepressant activity in ip dosed C57BL/6J mouse assessed as reduction in immobility time of mouse by tail suspension test; format: functional; conditions: read-out: MED
Rattus norvegicus = experiment: Antidepressant activity in ip dosed Wistar rat assessed as reduction in immobility time of rat by forced swim test; format: functional; conditions: read-out: MED
Method in brief: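 Male Wistar rats (220-250 g), ip injection 30 min before test. Day 1: 15-min pre-swim in a cylinder with 15 cm of water at 25 °C, then drying under a lamp. Next day: total immobility recorded over the whole 5-min test, with fresh water for each rat.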

Mus musculus [15] = experiment: Anxiolytic activity in ip dosed albino Swiss mouse assessed as increase in number of shocks accepted measured over 1 min, 15 secs by four plates test; format: functional; conditions: read-out: MED
Method in brief: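 Male Albino Swiss mice, ip injection 60 min before test. Four-plate cage; after 15 s of habituation, each plate-to-plate crossing during a 1-min session is punished with a 0.8 mA, 0.5 s foot shock, followed by a 3-s shock-free interval. Number of shocks accepted is counted.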

Mus musculus [16] = experiment: Toxicity in ip dosed C57BL/6J mouse assessed as effect on spontaneous locomotory activity at MED measured over 6 mins; format: organism-based; conditions: in vivo, 0.1 h
Method in brief: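 Mice habituated 30 min in individual cages, then ambulation counted over a period matching each behavioural test: 6 min for the tail suspension test and 1 min 15 s for the four-plate test. Compounds given ip at the active doses.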

Mus musculus [17] = experiment: Toxicity in ip dosed C57BL/6J mouse assessed as effect on spontaneous locomotory activity at MED measured over 1 min 15 secs; format: organism-based; conditions: in vivo
Mus musculus [18] = experiment: Antidepressant activity in C57BL/6J mouse assessed as average force at 0.625 mg/kg, ip measured over 6 mins by tail suspension test (reference value: 0.281 +/- 0.018 to 0.359 +/- 0.027 N); format: functional
Mus musculus [19] = experiment: Antidepressant activity in C57BL/6J mouse assessed as average force at […] mg/kg, ip measured over 6 mins by tail suspension test (reference value: 0.281 +/- 0.018 to 0.359 +/- 0.027 N); format: functional
Mus musculus [20] = experiment: Antidepressant activity in C57BL/6J mouse assessed as average force at […], ip measured over 6 mins by tail suspension test (reference value: 0.281 +/- 0.018 to 0.359 +/- 0.027 N); format: functional
[21] = target: Adrenergic receptor alpha-1 (Rattus norvegicus); experiment: Displacement of [3H]-prazosin from rat alpha1 adrenoceptor in rat cerebral cortex after 1 hr
Mus musculus [22] = experiment: Toxicity in ip dosed Albino Swiss mouse assessed as effect on spontaneous locomotory activity at MED measured over 2 to 6 mins; conditions: in vivo

Question: For `O=S(=O)(NC1CCN(CCOc2ccccc2C2CCCC2)CC1)c1cccc(F)c1`, which Activity (Mus musculus [1]) is on record?
Answer: Its Activity is 1446.8.

Question: What about the Activity (Mus musculus [2]) of the same compound?
Answer: Its Activity is 1595.4.

Question: What about the Activity (Mus musculus [3]) of the same compound?
Answer: Its Activity is 1400.7.

Question: What about the Time (Mus musculus [4]) of the same compound?
Answer: The Time was 234.4 s.

Question: What about the Time (Mus musculus [5]) of the same compound?
Answer: The Time was 192.5 s.

Question: And the Time (Mus musculus [6])?
Answer: The Time was 103.5 s.

Question: What about the Time (Mus musculus [7]) of the same compound?
Answer: Its Time is 142.8 s.

Question: What about the “inhibition (INH)” value (Mus musculus [8]) of the same compound?
Answer: The value was 18%.

Question: What about the Activity (Mus musculus [9]) of the same compound?
Answer: The Activity was “Non-toxic”.

Question: What about the Ratio Ki (Homo sapiens) of the same compound?
Answer: Its Ratio Ki is 31.

Question: And the Ki (D(2) dopamine receptor)?
Answer: Its Ki is 322 nM.

Question: And the Ki [10]?
Answer: The Ki was 281 nM.

Question: What about the Ki [11] of the same compound?
Answer: Its Ki is 303 nM.

Question: And the inhibition [12]?
Answer: The inhibition was 61%.

Question: What about the Kb [13] of the same compound?
Answer: The Kb was 85 nM.

Question: What about the minimal effective dose (Mus musculus [14]) of the same compound?
Answer: Its minimal effective dose is 2.5 mg/kg.

Question: And the minimal effective dose (Rattus norvegicus)?
Answer: The minimal effective dose was 1.25 mg/kg.

Question: And the minimal effective dose (Mus musculus [15])?
Answer: Its minimal effective dose is 1.25 mg/kg.

Question: What about the Activity (Mus musculus [16]) of the same compound?
Answer: The Activity was “Non-toxic”.

Question: And the Activity (Mus musculus [17])?
Answer: The Activity was “Non-toxic”.

Question: And the Activity (Mus musculus [18])?
Answer: The Activity was 0.18 N.

Question: What about the Activity (Mus musculus [19]) of the same compound?
Answer: The Activity was 0.29 N.

Question: What about the Activity (Mus musculus [20]) of the same compound?
Answer: Its Activity is 0.641 N.

Question: And the Ki [21]?
Answer: The Ki was 1525 nM.

Question: What about the Activity (Mus musculus [22]) of the same compound?
Answer: The Activity was “Non-toxic”.
